Sampled rows, rich in hits. Any-hit rate of the full collection: about 4.6%.
p97 ATPase inh = blocks human p97 ATPase activity. actives 0.42% (n = 220,000). recombinant p97 ATPase, Kinase-Glo ATP luminescence, 3 h. AID 1481. inhibition, % at 8 µM; in the data active = inhibition above about 15%;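 also: 0% = DMSO vehicle and 100% = wells lacking enzyme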
Wee1 degr inh = blocks degradation of human Wee1 kinase; P30291; HeLa Luc-Wee1K328M stability, luciferase luminescence; 100% = proteasome inhibitor MG132 effect; reporter increase, % at 5 µM; actives 1.2% (n = 220,000);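 active = activation above the mean of all tested compounds plus 3 SD, set per screening run, cut at about 8.8% in these data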;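 also: cells exposed to compound for 20 h before luminescence read; 0% = DMSO alone and 100% = MG132 at 30 µM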
Target sequence (P30291 whole entry K328M): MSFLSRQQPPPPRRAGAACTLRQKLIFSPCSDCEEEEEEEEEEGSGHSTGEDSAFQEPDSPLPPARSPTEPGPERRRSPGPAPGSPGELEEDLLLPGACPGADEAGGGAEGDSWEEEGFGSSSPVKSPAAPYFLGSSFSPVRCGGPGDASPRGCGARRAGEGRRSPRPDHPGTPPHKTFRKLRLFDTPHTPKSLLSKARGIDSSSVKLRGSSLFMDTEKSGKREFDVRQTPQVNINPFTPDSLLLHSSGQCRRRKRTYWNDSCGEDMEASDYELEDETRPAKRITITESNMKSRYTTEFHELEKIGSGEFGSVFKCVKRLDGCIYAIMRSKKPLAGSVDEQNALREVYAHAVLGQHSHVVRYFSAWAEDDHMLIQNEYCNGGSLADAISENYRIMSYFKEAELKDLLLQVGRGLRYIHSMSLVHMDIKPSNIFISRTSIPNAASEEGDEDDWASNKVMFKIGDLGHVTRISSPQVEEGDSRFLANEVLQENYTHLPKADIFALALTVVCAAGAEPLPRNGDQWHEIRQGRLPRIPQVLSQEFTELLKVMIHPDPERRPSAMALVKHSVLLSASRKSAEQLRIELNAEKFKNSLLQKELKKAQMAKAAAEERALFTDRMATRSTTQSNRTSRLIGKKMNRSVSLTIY
NF-kB neuron act = compounds increasing NF-kB expression in human neuronal cells; NF-kB reporter expression; active compounds read high; fold change at 12.5 µM; actives 1.6% (n = 190,000); in the data active = fold change above about 3.3
STAT1 activator = activators of IFN-gamma induced STAT1 signaling | NIH 3T3 STAT1-luciferase reporter, luminescence; 100% = IFN-gamma alone, no compound | activation (% of control), % at 5.5 µM | actives 2.6% (n = 200,000) | AID 932;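 active = activation above the screen-wide mean activation plus 3 SD, cut at about 130% in these data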;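 also: raw ratio to IFN-gamma control signal so 100% means no change and 0% no light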
Mdm2 ligase inh = inhibitors of human Mdm2 E3 ubiquitin ligase. cell-based MDM2 ubiquitination luciferase reporter, 2 h; 0 = plate control, 100 = twice control, blank-subtracted. signal enhancement, % at 5 µM. actives 0.11% (n = 210,000). Q00987;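 active = signal enhancement of 30% or more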;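 also: luminescence tracks abundance of the self-degrading MDM2-luciferase fusion protein; higher signal means inhibition of MDM2 E3 ligase activity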
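Material: Stable MDM2–luciferase fusion reporter cells | Amount: 2000 cells seeded into each well | Dosing: One concentration, 5 µM, with 0.2% DMSO | Incubation: 4 h cell settling then 2 h compound exposure, 37 °C | Measured by: Luciferase luminescence | Read-out basis: % enhancement relative to plate controls after blank subtraction | Benchmarks: Control and blank well means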
APP 5'UTR act = APP 5'UTR luciferase reporter activation. SH-SY5Y APP 5'UTR luciferase reporter, luminescence; zero percent = DMSO vehicle wells. activation, % at 2 µM. actives 1% (n = 190,000). AID 1276;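 active = activation above a set limit, based on mean plus 3 SD of controls, cut at about 140% in these data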
* hit, by the source's call; . = not tested or not shown.

SMILES | p97 ATPase inh | Wee1 degr inh | NF-kB neuron act | STAT1 activator | Mdm2 ligase inh | APP 5'UTR act
Cc1cccc(C(C)C)c1NC(=O)C1CN(S(=O)(=O)c2ccccc2)CCN1S(=O)(=O)c1ccccc1 (centres undefined) | 4.7 | 2.2 | 0.62 | 106.3 | -10.0 | 9.8
O=[N+]([O-])c1ccc(N2CCN(C(=S)Nc3ccc(F)cc3F)CC2)cc1 | 6.4 | 9.2* | 0.77 | 79.5 | 2.8 | 4.1
CCOc1ccc(-c2nc(CCl)cs2)cc1 | -1.5 | -0.1 | 3.77* | 116.2 | 1.4 | 47.8
S=c1nc(-c2csc3c2CCCC3)[nH][nH]1 | 2.2 | -0.8 | 1.13 | 99.0 | -12.3 | 1.9
Nc1nc2ccccc2n1C(=O)CCc1ccccc1 | -2.6 | 3.3 | 2.62 | 136.5* | -16.6 | 49.5
COc1c(O)ccc(/C=C(\C#N)c2nc3ccccc3[nH]2)c1[N+](=O)[O-] | 5.5 | 2.5 | 1.09 | 134.3* | -1.1 | 87.8
CCCCOC(=O)Nc1ccc(C)c(Cl)c1 | -8.8 | -1.2 | 2.87 | 142.7* | -5.1 | 114.2
CC/C(=N\NC(=O)c1ccc(N(C)C)cc1)c1ccccc1 | 4.6 | 9.5* | 1.36 | 107.4 | -21.4 | 11.6
Nc1ccc(-c2nc3nc(N)nc(N)c3nc2-c2ccc(N)cc2)cc1 | 7.5 | -0.9 | . | . | -10.1 | .
CC(c1ccccc1)C1CC(=O)N(Cc2ccccc2)C1=O (centres undefined) | -2.4 | -1.2 | 1.23 | 98.3 | -5.3 | 15.6
COCc1cc(=O)n2[nH]c(-c3ccsc3-n3c(C)ccc3C)cc2n1 | 4.4 | -2.5 | 1.07 | 103.5 | -16.4 | -22.7
O=C1CCCCC1Sc1nnc(-c2ccc3c(c2)OCO3)o1 (centres undefined) | -5.6 | -4.2 | 1.13 | 18.3 | -83.0 | 177.6*
Cc1cc(OCC(=O)N2CCCC2)ccc1Cl | 2.3 | -0.1 | 1.66 | 117.1 | 7.8 | 4.1
COc1ccc2nc(NC(=O)c3ccc(-n4nc(C)cc4C)cc3)sc2c1 | 3.3 | -1.2 | 1.29 | 111.4 | -10.9 | 7.0
CC(C)(C)N1CSC(=S)N(Cc2ccccc2)C1 | 5.6 | 2.7 | 4.47* | 99.4 | 3.9 | -13.5
COc1ccc(OC)c(N=c2oc3cc(O)ccc3cc2C(N)=O)c1 | -2.8 | -1.7 | 0.24 | 116.3 | -14.8 | -13.8
O=C(Cc1ccccc1)Nc1ccc(-c2nnc(-c3ccco3)o2)cc1 | -2.5 | -0.9 | 1.09 | 108.3 | -11.6 | -3.9
O=C(COC(=O)c1ccc(S(=O)(=O)N2CCOCC2)cc1)NCc1cccs1 | 1.9 | 0.5 | 0.84 | 104.0 | -3.4 | 7.3
Cc1ncc(CO)c(/C=N/NC(=S)Nc2ccc(F)cc2)c1O | 10.1 | 2.3 | 0.79 | 102.1 | -12.4 | -32.0
CCOC(=O)N1N=C(c2ccccc2)CC1(O)C(C)(F)F (centres undefined) | 3.4 | 1.5 | 1.11 | 102.7 | -15.8 | 3.2
O=C(c1cnsn1)N1CCC(CO)(Cc2cccc(F)c2)CC1 | 2.2 | -0.1 | . | 133.3* | 5.0 | 55.6
Cn1ncc([N+](=O)[O-])c1C(=O)n1nnc2ccccc21 | -0.3 | 27.5* | 1.34 | 100.6 | -17.2 | 0.3
Cc1cccc(NC(=O)c2ccccn2)c1C | 1.5 | -2.3 | 1.62 | 124.7 | -4.9 | 33.0
CCCCCC(=O)Nc1c(-c2ccc(OC)cc2)c(=O)c2ccccc2n1C | 0.8 | 9.9* | 1.05 | 93.0 | 8.8 | 9.6
O=C1NC(N2CCOCC2)=N/C1=C/c1ccc2c(c1)OCO2 | -2.4 | 2.0 | 1.5 | 111.1 | -9.4 | -0.5
SMILES | p97 ATPase inh | Wee1 degr inh | NF-kB neuron act | STAT1 activator | Mdm2 ligase inh | APP 5'UTR act
O=C(/C=C/c1cccs1)N1CCc2ccccc21 | -20.5 | 0.8 | 8.11* | 133.7* | -54.2 | 187.0*
Cc1n[nH]c(C)c1C(=O)CC1(O)C(=O)N(CCc2ccccc2)c2ccc(Cl)cc21 (centres undefined) | 0.6 | 10.0* | 0.59 | 96.8 | -10.7 | -11.2
COC(=O)CNC(=O)CCc1nnc(C2(c3ccc(Cl)cc3)CCC2)o1 | -4.3 | -0.3 | 2.17 | 121.4 | 2.6 | 1.4
CCN1C(=O)CC2(C[N+]3(C)CCC2CC3)C1=O (centres undefined) | -1.6 | -0.8 | 1.06 | 96.0 | -5.8 | -10.4
COc1ccc(C2CC(=O)c3ccccc3O2)cc1 (centres undefined) | 6.5 | 0.7 | 3.77* | 113.2 | . | 58.5
CCCCc1c(C)c2ccc(OCC(C)=O)cc2oc1=O | -0.8 | 1.6 | 1.92 | 133.0* | -16.2 | 133.2
Cc1nc2ccc(NC(=O)Cc3ccccc3F)cc2s1 | -3.0 | 3.0 | 6.77* | 141.4* | -19.9 | 132.8
COc1cc(OC)cc(C(=O)NCC(=O)OCc2nc3ccccc3s2)c1 | 2.4 | -1.6 | 1.84 | 145.4* | -6.8 | 139.5*
Fc1ccc2c(Cl)c(-c3nnc(-c4cccs4)o3)sc2c1 | 6.1 | -2.6 | 2.32 | 118.3 | -7.6 | 146.3*
O=C(Oc1ccc2c3c(c(=O)oc2c1)CCC3)c1ccccc1[N+](=O)[O-] | -6.5 | -0.9 | 1.13 | 106.4 | -12.1 | -5.2
COc1cccc(NC(=O)C(=O)N2CCOCC2)c1 | 3.6 | 4.5 | 2.58 | 135.8* | -6.9 | .
CC(=O)Nc1cc2c(cc1C(C)=O)OCCO2 | 1.0 | 9.0* | 1.13 | 103.5 | -0.3 | -8.6
Cc1csc(NC(=O)CN2C(=O)c3ccccc3C2=O)c1C(N)=O | -0.7 | -0.1 | . | . | -5.9 | .
COc1ccc(CCNC(=O)CSc2ccc(Br)cc2)cc1OC | 3.0 | -0.9 | 0.91 | 95.8 | -7.8 | -2.2
O=C(c1ccco1)N1CCN(C(=O)c2ccc(COc3ccc4c(c3)CCC4)o2)CC1 | -2.5 | 5.5 | 0.45 | 132.4* | . | -4.4
CCOC(=O)c1sc(=NC(=O)c2cc(OC)c(OC)c(OC)c2)n(C)c1C | 2.5 | 0.1 | 1.05 | 99.5 | 16.3 | -8.6
CCn1cc(CNCc2c(C(=O)N3CCCCC3)nc3c(C)cccn23)cn1 | -0.4 | -1.4 | 0.91 | 93.3 | 2.4 | -4.7
COc1ccc2c(CSc3nc4nc(C)cc(C)n4n3)cc(=O)oc2c1 | -0.7 | -0.6 | 4.15* | 99.2 | -16.3 | 9.9
CCOc1ccc(C(=O)Nc2cc(C)ccn2)cc1 | -36.4 | -3.2 | 3.69* | 30.2 | -13.5 | 186.0*
O=C(N/N=C\c1cc(Br)ccc1O)c1ccc(S(=O)(=O)N2CCCCC2)cc1 | 4.2 | 9.1* | 0.82 | 99.0 | 5.8 | -69.1
Cc1cnc(NC(=O)CSc2ccc(Cl)cc2)s1 | -0.3 | 6.5 | 1.21 | 96.7 | -8.7 | 13.4
CCOC(=O)c1nn(-c2ccccc2)c2nc(-c3ccc(OC)cc3)c(C#N)c(=O)n12 | 3.8 | 0.7 | 1.12 | 100.2 | -5.9 | -7.1
Cc1ccc(-c2nnc(-c3ccc4c(c3)OCO4)o2)cc1 | 1.3 | -1.5 | 1.11 | 129.9* | -23.8 | 129.6
